Source: PubChem BioAssay
The full list was thinned out, with hits kept by preference.
HUVEC inhibit: inhibitors of HUVEC proliferation, primary screen, cell-based, 384-well | CellTiter-Glo luminescence, 72 h; active compounds read low | viability, % at 10 µM (by protocol) | 86,000 tested, 1.1% active | AID 648, 2007;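 active = viability at or below 30%; inactive = viability above 30%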
HCT116 bCat-KO: primary screen for growth suppressors in beta-catenin knockout HCT116 cells (colon tumor, human); HCT116 beta-catenin knockout viability, CellTiter-Glo, 60 h; active compounds read low; viability, % at 10 µM; 140,000 tested, 1.5% active; AID 818, 2007;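 active = viability at or under a set limit, the compound median less 4 SD, cut at about 6% in these data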
PTEN del growth: growth suppression of PTEN-null HCT116, primary screen, cell-based, CellTiter-Glo. HCT116 PTEN-null viability, 60 h; active compounds read low. AID 827, 2007. 140,000 tested, 1.2% active. viability, % at 10 µM;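 active = viability at or below a set limit, 4 SD under the median of all tested compounds, cut at about 3.7% in these data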;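 also: PTEN knockout HCT116 line with beta catenin targeted HCT116 as companion control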
Lung fibro prol: antiproliferative effect on LL 47 fibroblasts – human, LL 47 cells, CellTiter-Glo luminescence, primary screen; LL 47 human lung fibroblast viability, ATP luminescence; active compounds read low; viability, % at 10 µM; 85,000 tested, 1.1% active; AID 719, 2007;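 active = viability at or below 50% in the single dose screen; inactive = viability above 50%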;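 also: compound exposure lasted 72 h before the ATP readout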
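Test system: LL 47 human lung fibroblasts / Incubation: 72 h compound exposure at 37 °C after overnight plating / Technique: luminescent ATP detection, CellTiter-Glo / Compound dosing: 0.1% DMSO in all compound wells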
H69AR growth 86K: proliferation blockers of H69AR lung cancer cells, primary screen, cell-based, human, 86K library; viability, % at 10 µM; AID 598, 2007; H69AR lung tumor viability, ATP luminescence, 72 h; active compounds read low; 85,000 tested, 6% active;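 active = viability at or below 40%; inactive = viability above 40%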;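 also: multidrug resistant small cell line overexpressing MRP-1 efflux transporter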
A number is an active result; . = inactive; / = not tested or not shown.

SMILES	HUVEC inhibit	HCT116 bCat-KO	PTEN del growth	Lung fibro prol	H69AR growth 86K
Cc1ccc(NC(=O)CSC(N)=O)cc1Cl	.	.	.	.	17.8
CCc1nnc(NC(=O)CSc2nnc3c(C)cc4c(C)ccc(C)c4n23)s1	/	.	.	/	/
Cc1ccc(COc2ccc(/C=N/O)cc2)cc1	/	.	.	/	/
COc1ccc(OC2C(=O)N(Cc3ccc4c(c3)OCO4)C2c2sccc2C)cc1 (configuration not stated)	/	.	.	/	/
CCOC(=O)c1ccc(Nc2nc(C)cc(=O)[nH]2)cc1	.	.	.	.	.
CCOC(=O)C1=C(c2ccccc2)Nc2ncnn2C1c1cccc(OC)c1OC (configuration not stated)	.	.	.	.	39
CCC(C)COC(=O)C(C#N)c1nc2ccccc2nc1N1CCCCC1 (configuration not stated)	.	.	.	.	.
CCCCCCCCCCCCCCCC[n+]1cccc2ccccc21	/	1.4	1.7	/	/
COc1ccc(O[C@H]2C=C[C@@H](c3ccccc3)O[C@@H]2CO/N=C(\C)CCN2CCCCc3nc(C)c(C)cc32)cc1	/	.	.	/	/
Cc1[nH]n(-c2ncc(-c3ccccc3)s2)c(=O)c1C(c1ccc(Br)cc1)C(C#N)C#N (configuration not stated)	/	.	.	/	/
CCOC(=O)c1oc2ccc(S(=O)(=O)n3nc(-c4ccccc4)cc3N)cc2c1C	.	.	.	.	.
Cc1ccc(S(=O)(=O)N(Cc2cc3cccc(C)c3[nH]c2=O)c2ccccc2)cc1	/	.	.	/	/
Cc1cc(C)c2nc(/N=C(\N)NC(=O)Nc3ccccc3)nc(C)c2c1	/	.	.	/	/
O=C(NCCCN1CCC(Cc2ccccc2)CC1)C1CC(=O)N(C2CCCCCC2)C1 (configuration not stated)	.	.	.	.	.
Cc1ccc(Cn2c(=O)n(CCC(=O)NCc3ccc4c(c3)OCO4)c(=O)c3ccccc32)cc1	.	.	.	.	.
Cc1cc2oc(=O)cc(CN3CCOCC3)c2cc1C	.	.	.	.	.
C#CCn1c(=NC(=O)c2cccs2)sc2cccc(OCC)c21	.	.	.	.	23
Cc1nnc2n(-c3ccccc3)c(=O)c3c4c(sc3n12)COC(C(C)C)C4 (configuration not stated)	.	.	.	.	.
O=C(CN1CCC(NC(=O)c2ccccc2F)CC1)NCc1ccc(F)cc1	.	.	.	.	3.2
Cn1c(C(=O)NCCCN2CCc3ccccc3C2)cc2c(=O)n(C)c3ccccc3c21	.	.	.	.	35
O=C(NCC1CCCO1)c1ccc(S(=O)(=O)N2CCC(c3nc4ccc(Cl)cc4[nH]3)CC2)cc1 (configuration not stated)	.	.	.	.	36
O=[N+]([O-])c1ccc(CCNc2cccc3ccccc23)c([N+](=O)[O-])c1	/	.	.	/	/
O=C(CCCCn1c(=O)c2ccccc2n(CC(=O)Nc2cccc(F)c2)c1=O)NCc1ccco1	.	.	.	.	.
COc1cc(CNCc2ccccn2)ccc1OCc1ccc(Cl)cc1Cl	/	2.4	3.5	/	/
CN(c1ccccc1)c1nc(-n2ccnc2)nc(-n2ccnc2)n1	.	.	.	.	32
SMILES	HUVEC inhibit	HCT116 bCat-KO	PTEN del growth	Lung fibro prol	H69AR growth 86K
COC(=O)c1cc(=O)n(Cc2ccco2)c(=Nc2ccc(F)c(Cl)c2)s1	3.1	1.6	.	7.9	1.5
Cc1nc2c3ccccc3nc(SCC(=O)c3ccc(Cl)cc3)n2n1	/	.	.	/	/
COc1ccc(CCNC(=O)C2CCN(Cc3nc(-c4ccccc4F)oc3C)CC2)cc1OC	.	.	.	.	.
COc1ccc(N2C(=O)CC(Sc3ncn[nH]3)C2=O)c(OC)c1 (configuration not stated)	.	.	.	.	1.6
COc1ccccc1C1C(C(C)=O)=C(C)N=c2s/c(=C\c3cc(OC)c(OC)c(OC)c3)c(=O)n21 (configuration not stated)	.	.	.	.	30
CCOc1cc2c(cc1C(C)(C)C)NC(=O)CS2	.	.	.	.	37
COc1ccc(/C=C/c2ccncc2)c2ccccc12	.	.	.	.	14
Cc1cc(NC(=O)C2CCCC2)nc2c1c(=O)oc1ccccc12	.	.	.	.	37.0
COc1ccccc1C1CC(c2c(-c3ccccc3)c3cc(Cl)ccc3[nH]c2=O)=NN1S(C)(=O)=O (configuration not stated)	26	2.0	1.9	.	8.3
CCOC(=O)c1c(NC(=O)CN2CCCCC2)sc2c1CCC(C=O)=C2Cl	/	.	.	/	/
O=C(CCCOc1ccc(Cl)cc1Cl)N/N=C/c1ccccc1O	/	4.6	.	/	/
O=S(=O)(NC1CC1)c1ccc(S(=O)(=O)N2CCCC3(CCCCC3)C2)cc1	.	.	.	.	32
C[C@]12CCC(=O)C=C1CC[C@@H]1[C@@H]2CC[C@@]2(C)[C@H]1CC[C@]2(O)C(=O)CO	.	.	.	.	.
CC1OC23CCCCC2C(C#N)(C(=N)O3)C1(C#N)C#N (configuration not stated)	.	.	.	.	.
O=C(CSc1nnc(-c2cccnc2)s1)Nc1ccc(C(=O)O)cc1	/	.	.	/	/
COC(=O)c1c(CSc2ccc(C)c(C)c2)noc1C(=O)NCc1ccc(OC)cc1	/	.	.	/	/
COc1cccc(/C=N/n2cnc3ccccc32)c1OC	.	.	.	.	30
CCn1c(=N)n(CC(O)COc2cccc(C)c2)c2ccccc21 (configuration not stated)	.	.	.	.	.
CCCn1c(NC(=O)c2ccc(C)cc2)nc2ccccc21	.	.	.	.	.
CCN(CC)c1ccc(C=C(c2nnnn2-c2ccc(C)cc2)c2nnnn2-c2ccc(C)cc2)cc1	/	.	.	/	/
Cc1ccccc1C(=O)Nc1nnc(-c2ccc(F)cc2)o1	.	.	.	.	36
COc1ccc2cc3cc(C(=O)Nc4ccccc4N4CCN(C)CC4)oc3nc2c1	3.6	2.1	1.5	28	29
O=C(N=Nc1c(O)[nH]c2ccc(Br)cc12)c1cc(-c2cccc3ccccc23)n[nH]1	/	.	.	/	/
O=C1O/C(=C\c2ccccc2)c2ccccc21	/	.	.	/	/
COc1ccc2c(c1)C(SCC(=O)NCCc1ccc(Cl)cc1)CC(C)(C)O2 (configuration not stated)	/	.	.	/	/
SMILES	HUVEC inhibit	HCT116 bCat-KO	PTEN del growth	Lung fibro prol	H69AR growth 86K
CCOc1ccccc1NC(=O)CN(c1ccc(OC)cc1)S(=O)(=O)c1c(C)noc1C	.	.	.	47	.
COc1cc(/C=C(/C#N)C(=O)NCCc2c[nH]c3ccccc23)ccc1OCc1ccccc1F	/	.	.	/	/
CCOc1ccc(N(CC(=O)Nc2ccccc2C)S(=O)(=O)c2c(C)noc2C)cc1	.	.	.	49	19
Clc1ccc(N2CCN(c3ncnc4c3oc3ccccc34)CC2)cc1	27.4	/	/	.	.
Cc1cc(Cl)ccc1OC(C)C(=O)N1CCCN(C(=O)C(C)Oc2ccc(Cl)cc2C)CC1 (configuration not stated)	/	.	.	/	/
Cc1cc2c(N3CCCCC3C)ncnc2s1 (configuration not stated)	.	.	.	.	37
O=[N+]([O-])/C=C/c1cn(Cc2ccccc2)c2ccccc12	/	1.6	1.1	/	/
